In PubChem BioAssay AID504513 (The Scripps Research Institute Molecular Screening Center, 2011):
Activity calls are given as the source filed them.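 Rule for the calls: active = PAFAH2 inhibition at least 50% at 0.2 µM with under 50% on each related off-target enzyme; inactive = the rest, including PAFAH2 hits that also hit off-targets.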

What was measured:
Assay in all cases: competitive ABPP of PAFAH2 versus anti-target hydrolases – cell lysate, fluorescence, gel-based ABPP, BW5147 T-cell proteome, powder samples, late-stage follow-up (AID 504513);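 note: 0% = DMSO-only band intensity and 100% = blank gel background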
[1] = system: LYPLA1; details: BW5147 mouse T-cell proteome, FP-Rh gel ABPP, stronger effect = higher value
In short: (§1)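 System – mouse BW5147 T-cell soluble lysate · Input – 1 mg/mL soluble protein · Reagent – FP-Rh probe at 2 µM · Compound dosing – 0.02, 0.2 or 1 µM compound · Times – 30 min compound, 30 min probe at 25 °C · Signal – in-gel fluorescence of probe-labelled bands, integrated optical density · Read-out – percent band labelling lost versus DMSO control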

[2] = system: ABHD11; details: BW5147 mouse T-cell proteome, FP-Rh gel ABPP, stronger effect = higher value
In short: as §1

[3] = target: Platelet-activating factor acetylhydrolase 2, cytoplasmic (Mus musculus) (UniProt Q8VDG7); details: FP-Rh gel ABPP, stronger effect = higher value
Chain of Platelet-activating factor acetylhydrolase 2, cytoplasmic (Mus musculus) (Q8VDG7 whole entry, looked up): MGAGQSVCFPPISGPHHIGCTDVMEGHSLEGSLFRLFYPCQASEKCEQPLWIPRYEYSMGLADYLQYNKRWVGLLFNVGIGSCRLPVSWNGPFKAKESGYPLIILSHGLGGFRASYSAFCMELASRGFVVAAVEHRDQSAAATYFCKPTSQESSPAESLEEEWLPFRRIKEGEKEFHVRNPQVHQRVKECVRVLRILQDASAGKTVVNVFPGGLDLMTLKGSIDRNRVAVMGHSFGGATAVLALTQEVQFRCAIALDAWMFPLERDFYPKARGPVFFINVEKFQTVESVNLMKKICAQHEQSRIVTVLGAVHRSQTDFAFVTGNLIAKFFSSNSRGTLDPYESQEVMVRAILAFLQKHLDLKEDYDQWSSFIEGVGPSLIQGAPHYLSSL
In short: as §1

[4] = system: APEH; details: BW5147 mouse T-cell proteome, FP-Rh gel ABPP, stronger effect = higher value
In short: as §1

[5] = system: ESD; details: BW5147 mouse T-cell proteome, FP-Rh gel ABPP, stronger effect = higher value
In short: as §1

inhibition ([1]; at 1 µM) | inhibition ([1]; inhibition, at 0.02 µM) [%] | inhibition ([1]; inhibition, at 0.2 µM) [%] | inhibition ([2]; at 1 µM) | inhibition ([2]; inhibition, at 0.02 µM) [%] | inhibition ([2]; inhibition, at 0.2 µM) [%] | inhibition ([3]; PAFAH2, at 1 µM) | inhibition ([3]; PAFAH2, inhibition, at 0.02 µM) [%] | inhibition ([3]; PAFAH2, inhibition, at 0.2 µM) [%] | inhibition ([4]; at 1 µM) | inhibition ([4]; inhibition, at 0.02 µM) [%] | inhibition ([4]; inhibition, at 0.2 µM) [%] | inhibition ([5]; at 1 µM) | inhibition ([5]; inhibition, at 0.02 µM) [%] | inhibition ([5]; inhibition, at 0.2 µM) [%] | Compound
0% (inactive) | 0 | 0 | 100% | 0 | 100 | 100% | 0 | 100 | 100% | 0 | 100 | 0% (inactive) | 0 | 0 | O=C(N1CCCC1)n1ncc(C(O)(c2ccccc2)c2ccccc2)n1
0% (inactive) | 0 | 0 | 0% (inactive) | 0 | 0 | 100% | 100 | 100 | 100% | 0 | 100 | 0% (inactive) | 0 | 0 | O=C(N1CCCC1)n1ncc(-c2ccc(Oc3ccccc3)cc2)n1
0% (inactive) | 0 | 0 | 100% | 0 | 100 | 100% | 75 | 100 | 100% | 0 | 100 | 0% (inactive) | 0 | 0 | O=C(N1CCCC1)n1ncc(-c2ccccc2)n1
0% (inactive) | 0 | 0 | 100% | 50 | 100 | 100% | 0 | 100 | 100% | 0 | 100 | 50% (inactive) | 0 | 25 | O=C(N1CCOCC1)n1ncc(-c2cc(F)cc(F)c2)n1
0% (inactive) | 0 | 0 | 50% | 0 | 50 | 100% | 25 | 100 | 100% | 0 | 100 | 0% (inactive) | 0 | 0 | O=C(N1CCCC1)n1ncc(-c2ccc(OC(F)(F)F)cc2)n1
0% (inactive) | 0 | 0 | 100% | 25 | 100 | 50% | 0 | 50 | 0% (inactive) | 0 | 0 | 0% (inactive) | 0 | 0 | O=C(N1CCOCC1)n1ncc(-c2ccc(OC(F)(F)F)cc2)n1
0% (inactive) | 0 | 0 | 0% (inactive) | 0 | 0 | 100% | 0 | 100 | 100% (inactive) | 0 | 25 | 0% (inactive) | 0 | 0 | COc1ccc2cc(-c3cnn(C(=O)N4CCCC4)n3)ccc2c1
0% (inactive) | 0 | 0 | 100% | 50 | 100 | 75% | 25 | 50 | 50% (inactive) | 0 | 25 | 0% (inactive) | 0 | 0 | O=C(N1CCOCC1)n1ncc(-c2ccccc2)n1

The next lines start with the compound.

Compound | inhibition ([1]; at 1 µM) | inhibition ([1]; inhibition, at 0.02 µM) [%] | inhibition ([1]; inhibition, at 0.2 µM) [%] | inhibition ([2]; at 1 µM) | inhibition ([2]; inhibition, at 0.02 µM) [%] | inhibition ([2]; inhibition, at 0.2 µM) [%] | inhibition ([3]; PAFAH2, at 1 µM) | inhibition ([3]; PAFAH2, inhibition, at 0.02 µM) [%] | inhibition ([3]; PAFAH2, inhibition, at 0.2 µM) [%] | inhibition ([4]; at 1 µM) | inhibition ([4]; inhibition, at 0.02 µM) [%] | inhibition ([4]; inhibition, at 0.2 µM) [%] | inhibition ([5]; at 1 µM) | inhibition ([5]; inhibition, at 0.02 µM) [%] | inhibition ([5]; inhibition, at 0.2 µM) [%]
CN(C)C(=O)n1ccnn1 | 0% (inactive) | 0 | 0 | 0% (inactive) | 0 | 0 | 0% (inactive) | 0 | 0 | 0% (inactive) | 0 | 0 | 0% (inactive) | 0 | 0
CCN(CC)C(=O)n1ccnn1 | 0% (inactive) | 0 | 0 | 0% (inactive) | 0 | 0 | 0% (inactive) | 0 | 0 | 0% (inactive) | 0 | 0 | 0% (inactive) | 0 | 0
O=C(N1CCOCC1)n1ncc(C(O)(c2ccccc2)c2ccccc2)n1 | 0% (inactive) | 0 | 0 | 100% | 25 | 100 | 50% | 0 | 50 | 0% (inactive) | 0 | 0 | 0% (inactive) | 0 | 0
CN1CCN(C(=O)n2ccnn2)CC1 | 0% (inactive) | 0 | 0 | 50% (inactive) | 0 | 0 | 0% (inactive) | 0 | 0 | 0% (inactive) | 0 | 0 | 0% (inactive) | 0 | 0
O=C(n1ccnn1)n1c2ccccc2c2ccccc21 | 0% (inactive) | 0 | 0 | 0% (inactive) | 0 | 0 | 0% (inactive) | 0 | 0 | 0% (inactive) | 0 | 0 | 0% (inactive) | 0 | 0
C=CCN(CC=C)C(=O)n1ccnn1 | 0% (inactive) | 0 | 0 | 100% (inactive) | 0 | 0 | 0% (inactive) | 0 | 0 | 0% (inactive) | 0 | 0 | 0% (inactive) | 0 | 0
O=C(N1CCOCC1)n1ccnn1 | 0% (inactive) | 0 | 0 | 100% | 0 | 50 | 100% (inactive) | 0 | 0 | 0% (inactive) | 0 | 0 | 0% (inactive) | 0 | 0
O=C(N(c1ccccc1)c1ccccc1)n1ccnn1 | 0% (inactive) | 0 | 0 | 100% | 0 | 50 | 0% (inactive) | 0 | 0 | 0% (inactive) | 0 | 0 | 0% (inactive) | 0 | 0
O=C(N1CCCC1)n1ccnn1 | 100% (inactive) | 0 | 0 | 100% (inactive) | 0 | 0 | 100% (inactive) | 0 | 0 | 100% (inactive) | 0 | 0 | 0% (inactive) | 0 | 0
O=C(N1CCCCC1)n1ccnn1 | 0% (inactive) | 0 | 0 | 50% (inactive) | 0 | 0 | 50% (inactive) | 0 | 0 | 0% (inactive) | 0 | 0 | 0% (inactive) | 0 | 0
CN(C(=O)n1ccnn1)c1ccccc1 | 0% (inactive) | 0 | 0 | 100% (inactive) | 0 | 0 | 0% (inactive) | 0 | 0 | 0% (inactive) | 0 | 0 | 0% (inactive) | 0 | 0
